Measurements taken from ChEMBL document CHEMBL1135642, “Synthesis and biological evaluation of 7,8,9,10-tetrahydroimidazo[1,2-c]pyrido[3,4-e]pyrimdin-5(6H)-ones as functionally selective ligands of the benzodiazepine receptor site on the GABA(A) receptor” (J Med Chem, 2002).

Columns and labels:
[1] = molecular target: GABA-A receptor; anion channel; assay: Binding affinity was determined by displacement of [3H]flumazenil from rat cortex homogenates; assay type: functional
How it was run: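 Displacement of [3H]flumazenil from rat cortex homogenates. Values are averages (±SD); some analogues were run once as a single set of triplicates. NA means an IC50 was not achieved at the highest dose tested.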

[2] = molecular target: T1, Gamma-aminobutyric acid receptor subunit alpha-1 (Homo sapiens, UniProt P14867); assay: Effective concentration against gamma-aminobutyric acid (GABA) A receptor, alpha 1; parameters: species or system Xenopus laevis
T1 sequence (P14867 whole entry): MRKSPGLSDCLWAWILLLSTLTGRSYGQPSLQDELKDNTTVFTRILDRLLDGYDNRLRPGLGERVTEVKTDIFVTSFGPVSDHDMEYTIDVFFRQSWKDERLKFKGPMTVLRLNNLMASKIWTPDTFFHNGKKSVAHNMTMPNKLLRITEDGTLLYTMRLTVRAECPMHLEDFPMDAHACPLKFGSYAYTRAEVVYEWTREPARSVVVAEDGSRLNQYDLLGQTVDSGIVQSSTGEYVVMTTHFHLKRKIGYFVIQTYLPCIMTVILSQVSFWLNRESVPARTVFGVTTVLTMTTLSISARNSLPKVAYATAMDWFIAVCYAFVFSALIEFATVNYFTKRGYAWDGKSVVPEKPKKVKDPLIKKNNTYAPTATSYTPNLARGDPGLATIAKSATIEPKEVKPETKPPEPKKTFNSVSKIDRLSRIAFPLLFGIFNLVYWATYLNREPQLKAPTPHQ
How it was run: (§1)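 Xenopus laevis oocytes were injected with human cRNA for the α, β and γ subunits needed to express each receptor subtype (α1, α2, α3 or α5). Electrophysiological recording was used to read potentiation, and the effective concentration and maximal percent potentiation were derived from it.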

[3] = molecular target: T2, Gamma-aminobutyric acid receptor subunit alpha-2 (Homo sapiens, UniProt P47869); assay: Effective concentration against gamma-aminobutyric acid (GABA) A receptor, alpha 2; parameters: species or system Xenopus laevis; how it was run: as §1
T2 sequence (P47869 whole entry): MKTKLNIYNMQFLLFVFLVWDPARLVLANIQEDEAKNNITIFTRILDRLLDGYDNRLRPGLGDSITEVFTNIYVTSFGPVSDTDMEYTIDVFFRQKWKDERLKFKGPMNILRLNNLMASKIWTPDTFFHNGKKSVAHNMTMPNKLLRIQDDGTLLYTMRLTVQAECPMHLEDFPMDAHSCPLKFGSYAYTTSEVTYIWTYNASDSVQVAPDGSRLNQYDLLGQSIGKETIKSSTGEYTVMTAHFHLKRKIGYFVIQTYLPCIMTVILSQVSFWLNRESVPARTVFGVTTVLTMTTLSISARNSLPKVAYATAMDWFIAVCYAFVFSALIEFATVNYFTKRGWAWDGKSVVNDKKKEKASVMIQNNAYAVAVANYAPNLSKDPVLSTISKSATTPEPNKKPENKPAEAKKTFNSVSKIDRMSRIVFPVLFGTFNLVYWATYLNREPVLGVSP

[4] = molecular target: T3, Gamma-aminobutyric acid receptor subunit alpha-1 (Homo sapiens) (UniProt P14867); assay: Maximum percent potentiation against gamma-aminobutyric acid (GABA) A receptor, alpha 1; details: Xenopus laevis; how it was run: as §1
T3 sequence (whole entry): T1 sequence (P14867 whole entry)

[5] = molecular target: T4, Gamma-aminobutyric acid receptor subunit alpha-3 (Homo sapiens) (UniProt P34903); assay: Maximum percent potentiation against gamma-aminobutyric acid (GABA) A receptor, alpha 3; details: Xenopus laevis; how it was run: as §1
T4 sequence (whole entry): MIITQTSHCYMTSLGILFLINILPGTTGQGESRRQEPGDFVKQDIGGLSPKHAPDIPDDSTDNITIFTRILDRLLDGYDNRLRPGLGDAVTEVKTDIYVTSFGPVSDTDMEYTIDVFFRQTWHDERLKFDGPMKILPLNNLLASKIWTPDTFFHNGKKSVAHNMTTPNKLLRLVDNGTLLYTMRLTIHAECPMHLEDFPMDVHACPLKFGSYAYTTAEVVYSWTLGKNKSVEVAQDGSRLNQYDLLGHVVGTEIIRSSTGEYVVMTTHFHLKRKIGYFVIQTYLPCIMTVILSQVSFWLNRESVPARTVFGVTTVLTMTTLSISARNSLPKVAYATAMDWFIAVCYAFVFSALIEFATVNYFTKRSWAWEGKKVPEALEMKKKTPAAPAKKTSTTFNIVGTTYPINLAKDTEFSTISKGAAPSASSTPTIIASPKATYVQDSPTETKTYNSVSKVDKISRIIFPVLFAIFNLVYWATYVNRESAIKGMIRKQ

[6] = molecular target: T5, Gamma-aminobutyric acid receptor subunit alpha-2 (Homo sapiens) (UniProt P47869); assay: Maximum percent potentiation against gamma-aminobutyric acid (GABA) A receptor, alpha 2; details: Xenopus laevis; how it was run: as §1
T5 sequence (whole entry): T2 sequence (P47869 whole entry)

[7] = molecular target: T6, Gamma-aminobutyric acid receptor subunit alpha-5 (Homo sapiens) (UniProt P31644); assay: Maximum percent potentiation against gamma-aminobutyric acid (GABA) A receptor, alpha 5; details: Xenopus laevis; how it was run: as §1
T6 sequence (whole entry): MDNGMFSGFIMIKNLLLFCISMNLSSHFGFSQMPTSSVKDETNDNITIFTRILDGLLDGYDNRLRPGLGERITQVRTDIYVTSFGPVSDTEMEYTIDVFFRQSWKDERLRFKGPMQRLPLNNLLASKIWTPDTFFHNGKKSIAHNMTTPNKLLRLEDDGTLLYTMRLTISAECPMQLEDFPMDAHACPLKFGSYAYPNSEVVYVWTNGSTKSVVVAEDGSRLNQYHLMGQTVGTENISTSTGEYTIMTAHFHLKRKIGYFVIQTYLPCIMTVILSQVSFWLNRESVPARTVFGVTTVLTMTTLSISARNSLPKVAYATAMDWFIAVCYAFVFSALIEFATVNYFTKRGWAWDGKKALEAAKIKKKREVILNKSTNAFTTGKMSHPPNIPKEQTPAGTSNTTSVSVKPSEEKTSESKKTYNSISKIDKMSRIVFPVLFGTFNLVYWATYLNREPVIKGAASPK

[8] = molecular target: T7, Gamma-aminobutyric acid receptor subunit alpha-3 (Homo sapiens, UniProt P34903); assay: Effective concentration against gamma-aminobutyric acid (GABA) A receptor, alpha 3; parameters: species or system Xenopus laevis; how it was run: as §1
T7 sequence (P34903 whole entry): T4 sequence (whole entry)

O=C(Cc1ccccc1)N1CCc2nc(O)n3cc(-c4ccccc4F)nc3c2C1
Ki [1]: 388 nM

CCCC(=O)N1CCc2nc(O)n3cc(-c4ccccc4F)nc3c2C1
Ki [1]: 261 nM

O=c1[nH]c2c(c3nc(-c4ccccc4)cn13)CN(Cc1ccccc1)CC2
EC50 [2]: 17 nM
EC50 [3]: 184 nM

COc1ccccc1-c1cn2c(O)nc3c(c2n1)CN(Cc1ccccc1)CC3
Ki [1]: 797 nM

C=CCN1CCc2nc(O)n3cc(-c4ccccc4F)nc3c2C1
Activity [4]: 5%
Activity [5]: 20%
Activity [6]: 18%
Activity [7]: 0%

O=C(c1ccccc1)N1CCc2nc(O)n3cc(-c4ccccc4F)nc3c2C1
Ki [1]: 83 nM

CC(c1ccccc1F)N1CCc2nc(O)n3cc(-c4ccccc4F)nc3c2C1 (configuration not stated)
Ki [1]: 1.7 nM

O=C(c1ccccc1)N1CCc2nc(O)n3cc(-c4ccccc4)nc3c2C1
Ki [1]: 301 nM

Oc1nc2c(c3nc(-c4ccccc4F)cn13)CN(CCCc1ccccc1)CC2
Ki [1]: 147 nM

CCOC(=O)N1CCc2nc(O)n3cc(-c4ccccc4F)nc3c2C1
Ki [1]: 64 nM

O=c1[nH]c2c(c3nc(-c4ccccc4F)cn13)CN(Cc1cccnc1)CC2
EC50 [2]: 56 nM
EC50 [8]: 23 nM
Ki [1]: 1.4 nM
EC50 [3]: 101 nM

CCN1CCc2nc(O)n3cc(-c4ccccc4F)nc3c2C1
EC50 [8]: 935 nM
Activity [4]: 0%
Activity [5]: 14%
Ki [1]: 56 nM
Activity [6]: 0%
Activity [7]: 0%

CC(C)N1CCc2nc(O)n3cc(-c4ccccc4F)nc3c2C1
Ki [1]: 51 nM

Oc1nc2c(c3nc(-c4cc(F)cc(F)c4)cn13)CN(Cc1ccccc1)CC2
Ki [1]: 72 nM

Oc1nc2c(c3nc(-c4ccccc4F)cn13)CN(Cc1ccccc1)CC2
Activity [4]: 56%
Activity [5]: 120%
Activity [6]: 76%
Activity [7]: 31%

COc1ccc(-c2cn3c(O)nc4c(c3n2)CN(Cc2ccccc2)CC4)c(F)c1
Ki [1]: 0.6 nM

Oc1nc2c(c3nc(-c4ccccc4F)cn13)CN(CCc1ccccc1)CC2
Ki [1]: 83 nM

CC(=O)N1CCc2nc(O)n3cc(-c4ccccc4F)nc3c2C1
EC50 [8]: 71 nM
Activity [4]: 0%
Activity [5]: 11%
Ki [1]: 41 nM
Activity [6]: 0%
Activity [7]: 0%

CC(c1ccccc1)N1CCc2nc(O)n3cc(-c4ccccc4F)nc3c2C1 (configuration not stated)
Ki [1]: 2.9 nM

O=C(c1ccncc1)N1CCc2nc(O)n3cc(-c4ccccc4F)nc3c2C1
Ki [1]: 123 nM

O=c1[nH]c2c(c3nc(-c4ccc(F)cc4)cn13)CN(Cc1ccccc1)CC2
EC50 [2]: 136 nM
Ki [1]: 21 nM
EC50 [3]: 245 nM

Oc1nc2c(c3nc(-c4ccccc4F)cn13)CN(Cc1c[nH]cn1)CC2
Activity [4]: 40%
Activity [5]: 49%
Activity [6]: 58%
Activity [7]: 44%

Oc1nc2c(c3nc(-c4ccccc4)cn13)CN(Cc1ccccc1)CC2
Activity [4]: 67%
Activity [6]: 179%

COc1cccc(-c2cn3c(=O)[nH]c4c(c3n2)CN(Cc2ccccc2)CC4)c1
EC50 [2]: 81 nM
Ki [1]: 2.3 nM
EC50 [3]: 268 nM

CN1CCc2nc(O)n3cc(-c4ccccc4F)nc3c2C1
Activity [4]: 0%
Activity [6]: 0%

Oc1nc2c(c3nc(-c4cccc(Cl)c4)cn13)CN(Cc1ccccc1)CC2
Ki [1]: 71 nM

Oc1nc2c(c3nc(-c4ccc(Cl)cc4)cn13)CN(Cc1ccccc1)CC2
Ki [1]: 121 nM

COc1ccc(-c2cn3c(O)nc4c(c3n2)CN(C)CC4)cc1
Ki [1]: 240 nM

CC(c1cccc(F)c1)N1CCc2nc(O)n3cc(-c4ccccc4F)nc3c2C1 (configuration not stated)
Ki [1]: 8.3 nM

CCCCOC(=O)N1CCc2nc(O)n3cc(-c4ccccc4F)nc3c2C1
Ki [1]: 230 nM

C[C@@H](c1ccccc1)N1CCc2nc(O)n3cc(-c4ccccc4F)nc3c2C1
Ki [1]: 6.5 nM

CC(c1ccc(F)cc1)N1CCc2nc(O)n3cc(-c4ccccc4F)nc3c2C1 (configuration not stated)
Ki [1]: 14.9 nM

C=CCN1CCc2[nH]c(=O)n3cc(-c4ccccc4F)nc3c2C1
EC50 [2]: 170 nM
EC50 [8]: 344 nM
Ki [1]: 26 nM
EC50 [3]: 284 nM

O=C(c1cccnc1)N1CCc2nc(O)n3cc(-c4ccccc4F)nc3c2C1
Ki [1]: 92 nM

Oc1nc2c(c3nc(-c4ccccc4F)cn13)CN(CC1CCCCC1)CC2
Activity [4]: 114%
Activity [5]: 115%
Activity [6]: 71%
Activity [7]: 101%

COc1cccc(-c2cn3c(O)nc4c(c3n2)CN(Cc2ccccc2)CC4)c1
Activity [4]: 123%
Activity [6]: 115%

O=C(c1ccccn1)N1CCc2nc(O)n3cc(-c4ccccc4F)nc3c2C1
Ki [1]: 73 nM

O=C(OCc1ccccc1)N1CCc2nc(O)n3cc(-c4ccccc4F)nc3c2C1
Activity [4]: 5%
Activity [5]: 0%
Activity [6]: 8%
Activity [7]: 3%

COc1ccc(-c2cn3c(=O)[nH]c4c(c3n2)CN(Cc2ccccc2)CC4)cc1
EC50 [2]: 28 nM
Ki [1]: 2.6 nM
EC50 [3]: 143 nM

COc1ccc(-c2cn3c(O)nc4c(c3n2)CN(C)CC4)c(F)c1
Ki [1]: 45 nM

Oc1nc2c(c3nc(-c4ccc(F)cc4F)cn13)CN(Cc1ccccc1)CC2
Activity [4]: 63%
Activity [5]: 95%
Activity [6]: 184%
Activity [7]: 30%

Oc1nc2c(c3nc(-c4cc(F)ccc4F)cn13)CN(Cc1ccccc1)CC2
EC50 [2]: 36 nM
Activity [4]: 59%
Activity [6]: 82%
EC50 [3]: 188 nM

O=c1[nH]c2c(c3nc(-c4cccc(F)c4)cn13)CN(Cc1ccccc1)CC2
EC50 [2]: 120 nM
Ki [1]: 11.3 nM
EC50 [3]: 154 nM
